This note sets out measurements from ChEMBL document CHEMBL4513216, “Probing the Open Global Health Chemical Diversity Library for Multistage-Active Starting Points for Next-Generation Antimalarials” (ACS Infect Dis, 2020).

Each structure is given as a SMILES string.

This data set in a line: Toxicity liver stage against HepG2, at 10uM. It counts as cell-based. Also on record: test concentration 10 uM, cell line HepG2-A16-CD81EGFP. The settings on record: human, HepG2-A16-CD81EGFP cells; read-out: INHIBITION
Put shortly: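 Uninfected HepG2-A16-CD81EGFP cells, 3 × 10^3 per well, 1536-well, plated on prespotted compound at 10 μM final, parasite-free screening media added to match infected plates; puromycin 10 μM positive, DMSO 0.5% negative; run in parallel with 48 h PbLuc assay at 37 °C, 5% CO2; viability by CellTiter-Glo luminescence, normalized to controls.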
For the compound `CN(C)Cc1cnc(C2CCN(C(=O)c3cccc(F)c3)C2)[nH]1` (stereo unspecified), the cytotoxicity at 10 µM was 2.54%.

On to `CN(C)C(=O)CCC(=O)N1CCC2(CC1)COC2`, for which the cytotoxicity at 10 µM is 2.05%. As for `O=C(Cc1c(F)cccc1Cl)Nc1cc(N2CCCC2)ncn1`, the cytotoxicity at 10 µM is -2.85%. `CO[C@H]1CCN(c2ccc(C)nn2)[C@H]1Cc1cnn(C)c1`: the cytotoxicity at 10 µM is -12.7%.

Take `CCc1nn(C)c(Cl)c1CN1CCC(Cc2nncn2C)CC1`: the cytotoxicity at 10 µM was -1.52%.

Consider `CN1C(=O)CCCC12CCCN(C(=O)c1cccc(C(F)(F)F)c1)C2` (stereo unspecified), for which the cytotoxicity at 10 µM was determined as 4.65%. For the compound `c1csc(CN2CCCn3cnc(COCC4CC4)c3C2)n1`, the cytotoxicity at 10 µM amounted to 9.7%. Then `COc1ccc2c(c1)CCCN(C(=O)NCC1CCCO1)C2` (stereo unspecified), with 1.06%; and `COc1ccc(C2(C(=O)NCc3c(C)ncc4c3CCNC4)CC2)cc1`, with -50.7%. Then `CC1CCN(C)c2ccccc2N1C(=O)c1ccnc(-n2cncn2)c1` (stereo unspecified), with 2.37%.

As to `O=C(c1cccs1)N1CCCC(c2cc(C(F)F)n3ncnc3n2)C1` (stereo unspecified), the cytotoxicity at 10 µM was -23.4%. Consider `O=C(CCNC(=O)c1ccoc1)Nc1ccccc1F`, for which the cytotoxicity at 10 µM was -8.38%. To `CCN(c1ccsc1C(=O)N1CCSCC1)S(=O)(=O)c1ccc(Cl)cc1` belongs 14.5%; to `Cn1cccc1C(O)CNS(=O)(=O)c1ccccc1F` (stereo unspecified), -14.6%. For the compound `Cc1nc2c(c(N[C@@H](CO)C(N)=O)n1)Cc1ccccc1OC2`, the cytotoxicity at 10 µM is 2.8%.

Consider `COCC1CC2(CCN(Cc3ccc(OC)cc3)CC2)CN1C(C)C` (stereo unspecified), for which the cytotoxicity at 10 µM is -3.68%. `CCCC1(CO)CCCN(C(=O)CNC(C)=O)C1` (stereo unspecified): the cytotoxicity at 10 µM is 3.43%. Turning to `Cc1ccc(C(=O)NCCC2CN(c3cnn(C)c(=O)c3)CCO2)s1` (stereo unspecified), the cytotoxicity at 10 µM was -1.38%.

Regarding `COc1cccc(C(CO)NC(=O)Cc2ccc(F)c(Br)c2)c1` (stereo unspecified), the cytotoxicity at 10 µM is 8.44%. To `COc1ccc(Cn2c(Cc3c(C)n[nH]c3C)n[nH]c2=O)cc1` belongs -142%; to `CN(Cc1ncc[nH]1)S(=O)(=O)c1cccc(C(=O)N2CCOCC2)c1`, -9.5%. As to `COCCCN1CC2(CCCCN2C(=O)c2ccsc2)CC1=O` (stereo unspecified), the cytotoxicity at 10 µM was determined as 5.03%.

As for `CNC(=O)[C@@]12CCCN(c3ncccn3)[C@@H]1CN(c1ncc(F)cn1)C2`, the cytotoxicity at 10 µM is -1.43%. Take `Cc1nc(N2CCCN(c3ncccn3)CC2)c2cnn(C)c2n1`: the cytotoxicity at 10 µM was 0.977%. As for `COCCN1Cc2ccnn2CC(COCc2cccnc2)C1` (stereo unspecified), the cytotoxicity at 10 µM is -131%.

With `CC(C)CN1C(=O)CO[C@@H]2CN(C(=O)C3CCOCC3)C[C@H]21`, the cytotoxicity at 10 µM is -88.1%. Turning to `O=C(CCC1CCCO1)N1CCc2nc(-c3cnccn3)nc(O)c2C1` (stereo unspecified), the cytotoxicity at 10 µM is -20.3%. Regarding `COCCNC(=O)C1(Cc2ccccc2-c2ccncc2)CCOCC1`, the cytotoxicity at 10 µM is -26.3%. For `Cc1ccc(C(CNCc2cccc3c2OCO3)N2CCOCC2)o1` (stereo unspecified), the cytotoxicity at 10 µM was -38.9%. Then `Cc1c(C(C)NC(=O)Nc2ccccc2F)cnn1C` (stereo unspecified), with -45.2%. For the compound `COc1nc2ccn(CCc3cnccn3)c(=O)c2cc1C#N`, the cytotoxicity at 10 µM amounted to 54.1%. For the compound `COc1ccc(-c2cn3c(n2)CO[C@@H](CNCc2ccccn2)C3)cc1`, the cytotoxicity at 10 µM was -11.8%.

Take `Cc1ccc2nc(C3CCCN3Cc3cccc(CCN)c3)[nH]c2c1` (stereo unspecified): the cytotoxicity at 10 µM is -7.01%.

Regarding `Cc1ncc(CNC(=O)N(CCCO)C2CCc3ccccc32)s1` (stereo unspecified), the cytotoxicity at 10 µM was -12.9%. For the compound `Fc1cccc(Cl)c1CNCCOc1ccccn1`, the cytotoxicity at 10 µM was -11.4%. On to `Cc1cc(C)c2c(NCc3nncn3C3CCCCC3)ncnc2n1`, for which the cytotoxicity at 10 µM was -0.404%.

For `O=C(Cc1ccc(Br)s1)NCC(=O)Nc1cn[nH]c1`, the cytotoxicity at 10 µM was 2.06%. As to `CC(C)CC(NC(=O)c1ccc[nH]1)C(=O)N1CCC(CO)CC1` (stereo unspecified), the cytotoxicity at 10 µM was found to be 6.74%. For `CCCc1cc(=O)n(CC(N)=O)c(-n2nc(C)cc2C)n1`, the cytotoxicity at 10 µM worked out at 0.097%.

Regarding `Fc1ccc2c(c1)C1(CCNCC1)CC2NC1CC1` (stereo unspecified), the cytotoxicity at 10 µM is -117%. With `Cn1cccc1C(CNC(=O)c1ccc(F)cc1F)N1CCCCCC1` (stereo unspecified), the cytotoxicity at 10 µM was found to be 2.19%.

As for `O=C(O)c1ccccc1-c1ccc(CN2CC(c3ccncn3)C2)o1`, the cytotoxicity at 10 µM turned out to be 4.54%. Consider `NC(=O)C1(Cc2ccc(-c3ccccc3)cc2)CCNC1` (stereo unspecified), for which the cytotoxicity at 10 µM amounted to 11.5%. For `Cn1cc(CN2CCCC23CCN(C(=O)c2ccsc2)CC3)cn1`, the cytotoxicity at 10 µM is 0.993%. Then `Cn1nnc2c1C(COCC1CC1)CN(C(=O)Cc1ccccn1)C2` (stereo unspecified), with 13.5%; and `Cc1noc(C)c1CS(=O)(=O)C(C)C(=O)N(C)c1ccccc1` (stereo unspecified), with -1.58%; and `Cc1cc(C(=O)N2CCC3(CC2)COCCN(c2cccnc2)C3)[nH]n1`, with -2.66%. Consider `Cc1nn(C)c(C)c1C1CCCN1CCOc1ccccc1C#N` (stereo unspecified), for which the cytotoxicity at 10 µM was 8.13%. On to `O=C(C(CNCc1cccs1)c1ccccc1)N1CCOCC1` (stereo unspecified), for which the cytotoxicity at 10 µM came to 0.142%. In the case of `Cc1ccc(CNC(=O)CNCC2CCN(CCO)CC2)s1`, the cytotoxicity at 10 µM was 6.89%. To `CCCNC(=O)Cn1nc(C)c2cnn(C(C)(C)C)c2c1=O` belongs -3.57%; to `Fc1cnc(N2C[C@H]3CCC[C@@]3(COc3ccccn3)C2)nc1`, 15.6%; to `Cc1cc(C)c(CNC(=O)NCCCNc2ccccn2)c(=O)[nH]1`, -43%. As to `CNS(=O)(=O)CC(=O)N1CCC(c2ccc(F)c(F)c2)CC1`, the cytotoxicity at 10 µM came out at 0.696%. As for `O=C(NCc1ccon1)Nc1cc(F)ccc1N1CCCCC1`, the cytotoxicity at 10 µM came to 12.7%. As to `Cn1ncc2c(N3CCC3)nc(-c3ccncc3)nc21`, the cytotoxicity at 10 µM worked out at 11.8%. Turning to `Cc1cc(CN2CC[C@H]3[C@H]2CCN3C)oc1C`, the cytotoxicity at 10 µM is -0.655%. As for `CCCc1nnc(N2C[C@@H](C)[C@@](C)(O)C2)s1`, the cytotoxicity at 10 µM came to 1.22%. With `CNC(=O)c1cnc2n1CCN(Cc1cccnc1OC)C2`, the cytotoxicity at 10 µM is 8.91%. Then `CC(=O)NCCc1ccc(S(=O)(=O)N(C)C(C)CC(C)C)s1` (stereo unspecified), with -1.88%; and `CCCc1cc(=O)[nH]c(SCc2ccccn2)n1`, with -3.53%; and `O=C(NCCc1nnc2n1CCCCC2)N1CCC2(CCOC2)C1` (stereo unspecified), with 4.18%. In the case of `O=S(=O)(C1CC1)N1C[C@@H]2CN(Cc3cccs3)CCO[C@@H]2C1`, the cytotoxicity at 10 µM was -134%. To `CS(=O)(=O)CCOc1nc(-c2ccccc2Cl)no1` belongs -11.2%; to `COCCC(=O)N1CCC2(CCCN2Cc2cccc(Cl)c2)C1` (stereo unspecified), 10.6%; to `O=C(NCCn1ccnc1)c1cc(Br)c[nH]1`, -5.2%. Then `CC(=O)Nc1cccc2c1ccn2CC(=O)Nc1ncc[nH]1`, with 5.83%; and `COCC(=O)Nc1ccccc1-c1ccc(=O)n(C)n1`, with 4.51%; and `COCC(=O)Nc1cnc(N2CCN(c3ccccc3)CC2)nc1`, with -9.87%. Take `CC(C)CC(NS(C)(=O)=O)C(=O)N(C)Cc1nnc2n1CCC2` (stereo unspecified): the cytotoxicity at 10 µM was -4.22%. Then `CNC(=O)C1Cn2ccnc2C2(CCN(C(=O)CC3CCCC3)CC2)O1` (stereo unspecified), with -145%; and `COc1ccc(F)c(-c2cc(C(=O)NC3CC3)ccn2)c1`, with -1.36%; and `c1ccc2c3c([nH]c2c1)C(c1nn[nH]n1)CCC3` (stereo unspecified), with -7.23%.

On to `O=C(Cc1ccccn1)N1C[C@H]2CC[C@@H](C1)N(Cc1ccccc1)C2=O`, for which the cytotoxicity at 10 µM was -13%.

Consider `O=C([C@H]1C[C@H]2OCC[C@H]2N(Cc2ccc(F)cc2)C1)N1CCCCO1`, for which the cytotoxicity at 10 µM was -65.5%. To `COc1c(F)cccc1C(=O)N(C)Cc1nc(-c2ccccn2)no1` belongs -1.51%; to `Cc1n[nH]cc1CNC(C(=O)N1CCCCC1)c1ccccc1` (stereo unspecified), 8.37%; to `Cn1cccc1C(O)CNS(=O)(=O)Cc1ccccc1` (stereo unspecified), -37.1%. Take `Cc1ccc2c(c1)CN(C(=O)c1ccncc1)C(CN(C)C)CO2` (stereo unspecified): the cytotoxicity at 10 µM is -13.5%. As for `CN(C)CCN(CC1CCCO1)C(=O)Cc1cn2ccccc2n1` (stereo unspecified), the cytotoxicity at 10 µM is -2.96%. As for `Cc1ccc(NC2CCN(C(=O)c3ccoc3C)CC2)nn1`, the cytotoxicity at 10 µM was -12.7%. For the compound `O=C(CC(SC1CCCCC1)C(=O)O)c1ccc(Cl)cc1` (stereo unspecified), the cytotoxicity at 10 µM is 3.16%. For the compound `c1ccc(CCc2n[nH]c(CCN3CCCCC3)n2)cc1`, the cytotoxicity at 10 µM amounted to 5.05%. To `COCC1CC2(CCN(Cc3nccs3)CC2)CN1Cc1ccccn1` (stereo unspecified) belongs -98.4%; to `COc1ccccc1C(=O)N1CCNCC1C(N)=O` (stereo unspecified), 1.96%. Then `COc1cccc(NC(=O)CC2Cn3ncnc3NC2=O)c1` (stereo unspecified), with 4.4%. For the compound `O=C(c1ccccn1)N1C[C@H]2CC[C@@H](C1)N(C(=O)CCN1CCCC1)C2`, the cytotoxicity at 10 µM came out at 3.92%. Take `CC(C)c1nc2c(n1C)CCN(CC(=O)Nc1ccc(Cl)cn1)C2`: the cytotoxicity at 10 µM was determined as 0.241%. In the case of `O=C(O)C1(n2ccnc2)CCN(Cc2cc3ccccc3o2)CC1`, the cytotoxicity at 10 µM is -6.34%.

On to `CCOC(=O)c1cnn(C2CCN(C(=O)CC3C=CCC3)CC2)c1N` (stereo unspecified), for which the cytotoxicity at 10 µM worked out at 7.87%.

Consider `Cc1nnc2n1CCN(C(=O)c1cc(Cl)c(Cl)n1C)C2`, for which the cytotoxicity at 10 µM was -4.05%. Turning to `Cn1cc(C(=O)N2CCCC(c3ccncc3)C2)cn1` (stereo unspecified), the cytotoxicity at 10 µM was -13%. In the case of `Cc1noc(C)c1CN1CC[C@H]2OCC[C@@H](C(=O)N3CCCO3)[C@@H]2C1`, the cytotoxicity at 10 µM is -8.25%. To `Cc1nc(C)c(CC(=O)N2C[C@@H](C(=O)O)[C@H](c3ccccc3C)C2)s1` belongs -120%.

Take `CCc1noc(CN2CCN(C(=O)c3ccccn3)CC2)n1`: the cytotoxicity at 10 µM is -0.775%. For `CN(C)[C@@H]1CO[C@H](CNC(=O)C2CCCC2)[C@H]1O`, the cytotoxicity at 10 µM was -0.321%.
